Assay outcomes: PubChem, Sanford-Burnham Center for Chemical Genomics
Compounds with a hit are over-represented: about 1.5% of the library has one in this group of screens.
HNF4A DNA FP = change in binding of human HNF4 alpha to DNA; P41235; HNF4a-FITC DNA binding, fluorescence polarization, 1 h; activity change, % at 10 µM; hit rate 0.3% among 360,000; AID 1224865; in the data active means activity change above about 30%, passing the limit was not always enough
Target sequence (P41235 whole entry, looked up): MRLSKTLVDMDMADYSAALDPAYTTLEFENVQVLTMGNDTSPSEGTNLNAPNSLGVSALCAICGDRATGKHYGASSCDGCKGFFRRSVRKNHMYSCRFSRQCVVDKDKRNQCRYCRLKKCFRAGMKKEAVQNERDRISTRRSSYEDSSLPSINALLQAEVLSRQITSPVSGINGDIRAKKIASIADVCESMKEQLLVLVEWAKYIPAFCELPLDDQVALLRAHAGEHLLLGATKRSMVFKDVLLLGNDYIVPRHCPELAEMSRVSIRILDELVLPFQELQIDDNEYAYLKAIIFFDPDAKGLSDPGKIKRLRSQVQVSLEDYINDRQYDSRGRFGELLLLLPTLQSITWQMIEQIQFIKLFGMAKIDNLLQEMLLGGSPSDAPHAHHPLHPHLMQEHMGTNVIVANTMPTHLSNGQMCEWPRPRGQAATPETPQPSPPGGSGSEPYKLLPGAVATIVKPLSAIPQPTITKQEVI
Rev-erbA mod = modulates human Rev-erb alpha binding to DNA | activity, % at 10 µM | hit rate 0.79% among 370,000 | Rev-erbα–FITC-DNA binding, fluorescence polarization, 90 min | AID 1259318 | P20393;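 active means activity above about 14%, limit read from the data; passing the limit was not always enough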;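 further: 0% = DMSO wells with 35 nM protein and 100% = DMSO wells with 750 nM protein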
CSN deneddyl inh = inhibitors of human CSN-mediated cullin deneddylation. inhibition, % at 12.5 µM. hit rate 0.38% among 360,000. Q92905. Purified CSN, SCF-Nedd8-OG deneddylation, fluorescence polarization;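 active means pattern-corrected inhibition above about 35%, with an unprinted fluorescence ratio check between 0.5 and 1.5, limit read from the data, passing the limit was not always enough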;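 further: 0% = enzyme with substrate and 100% = substrate without enzyme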
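Material: purified human Csn5 enzyme expressed in HEK293T cells / Medium: Tris buffer pH 7.5, NaCl, DTT, Tween-20, trehalose, ovalbumin / Compound dosing: 12.5 µM single point / Schedule: 90 min incubation of compound, enzyme and substrate at room temperature / Signal: fluorescence polarization of the substrate / Control set: no-enzyme wells high, enzyme-with-substrate wells low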
aDG glyco act = increases alpha dystroglycan glycosylation; Pro5-aDG cells, alpha-DG glycosylation AlphaScreen (IIH6); 0% Pro5, 100% B10-LARGE cell signal; activation, % at 10 µM; hit rate 0.22% among 360,000; AID 624168;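 active means activation of at least 8% versus controls, or a plate z-score of at least 8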;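 further: Pro5 are CHO cells carrying HIG-tagged alpha-DG that lacks glycosylation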
Rev-erbA confirm = confirmation of modulators of human Rev-erb alpha DNA binding. shares compounds with Rev-erbA mod. Rev-erb alpha FITC-DNA binding, fluorescence polarization, 90 min. activation, % at 25 µM. hit rate 61% among 3,000;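 active means activation at or above a set limit, or at least 3 SD above the negative control mean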;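 further: 0% = 35 nM protein with DMSO and 100% = 750 nM protein high control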
RORg DNA counter = RORgamma DNA-binding activity, dose-response counter-screen; hit rate 8% among 910; IC50, µM; shares compounds with Rev-erbA mod; purified RORgamma protein-FITC-DNA binding, fluorescence polarization;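 active means Compounds whose fitted half-maximal concentration for disrupting protein-DNA binding is below 10 micromolar; the record names Rev-erb in its text, so the target is in doubt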
* = called active by the depositor; i = inactive; nt = not tested or not shown.

SMILES	HNF4A DNA FP	Rev-erbA mod	CSN deneddyl inh	aDG glyco act	Rev-erbA confirm	others
O=C(O)c1ccc(-n2c(=O)c3ccccc3c3ccccc3c2=O)cc1	-1	0	-17	0	nt
N=C1/C(=C/c2ccc(-c3cccc(C(=O)O)c3)o2)C(=O)N=C2SC(CC(=O)N3CCOCC3)=NN12	-20	-8	33	0	nt
CCOc1ccc(NC(=O)CSc2nc(C3CC3)nc3ccccc23)cc1	-4	129*	-8	0	59*	RORg DNA counter=>40
COc1ccc(C=Cc2ccc3ccccc3n2)c(OC)c1	5	20*	-71	0	9
O=[N+]([O-])c1ccc2c(c1)Cc1cc(F)ccc1-2	-2	70*	-2	0	61*	RORg DNA counter=>40
Cc1nc(SCC(=O)Nc2ccc(F)cc2)c2oc3ccccc3c2n1	0	220*	-2	0	233*	RORg DNA counter=>40
N#Cc1cc2cc3c(cc2nc1SCC(=O)N1CCOCC1)OCO3	2	37*	-1	0	12
C[C@@H]1CC2C3C[C@H](F)C4=CC(=O)C=C[C@]4(C)[C@@]3(F)[C@@H](O)C[C@]2(C)[C@@]1(O)C(=O)COC(=O)C(C)(C)C (stereo partly drawn)	nt	-1	nt	nt	nt
CCOC(=O)CSc1nc(N)c(C#N)c(-c2ccc(OCC)cc2)c1C#N	2	56*	-4	0	29*
CN(CCCOC(=O)c1cc2ccccc2o1)C1CN(Cc2cn(Cc3ccccc3C(F)(F)F)nn2)S(=O)(=O)C1 (stereo not drawn)	nt	2	nt	nt	nt
CC(C)(C)c1ccc(-c2nnc3sc(-c4ccccn4)nn23)cc1	-2	22*	-2	0	21*
CCOC(=O)C1C(=O)CC(C)(O)C(C(=O)OCC)C1c1ccc(OCC)cc1 (stereo not drawn)	0	1	2	0	nt
Cc1ccc(NC(=O)OC2CC3CC2[C@H]2CCCCN2[C@H]3Cc2ccccc2)cc1 (stereo partly drawn)	nt	4	nt	nt	nt
CCOC(=O)C1=NOC(C(=O)NCc2ccccc2)(C(=O)c2ccc(OC)cc2)C1 (stereo not drawn)	nt	7	nt	nt	nt
CC(=O)Nc1ccc2nc(NC(=O)COc3ccccc3)sc2c1	1	3	-8	0	nt
O=C(OC12CCCN(C1)/C(=C/c1ccccc1)C2)c1ccccc1 (stereo not drawn)	nt	5	nt	nt	nt
CCOC(=O)c1nn(-c2ccc(C)cc2)c2nc(Nc3ccccc3)cc(=O)n12	0	-3	9	1	nt
CCCCCCn1cc(CN2CC=CS2(=O)=O)nn1	nt	1	nt	nt	nt
CC1(C)C=Cc2ccc(O)c(C(=O)/C=C/c3ccccc3)c2O1	nt	-1	nt	nt	nt
Nn1c(SCC(=O)NC2CCCCC2)nnc1-c1ccc(Cl)cc1	0	-3	-7	0	nt
Cc1cccn2c(=O)c3cc(C(=O)NC4CCS(=O)(=O)C4)n(Cc4ccccc4)c3nc12 (stereo not drawn)	5	44*	-2	2	14
CS(=O)(=O)c1ccc(Cl)c(NC(=O)CSc2nnc(C3CC3)n2C2CC2)c1	-1	17*	2	0	0
O=C(O)c1cc2c(ccc3ccccc32)oc1=O	5	6	-2	0	nt
CCCC(=O)Nc1ccc2c(c1)c1ccccc1n2CC	0	2	-15	0	nt
Cc1ccc(C)c(NC(=O)CSc2nc3ccccc3nc2N2CCOCC2)c1	1	32*	-4	0	24*
SMILES	HNF4A DNA FP	Rev-erbA mod	CSN deneddyl inh	aDG glyco act	Rev-erbA confirm	others
Cc1cc(C)cc(NC(=O)CCc2nc3sc4c(c3c(=O)[nH]2)CCCC4)c1	8	30*	11	0	8
O=C(N/N=C/c1c(O)n(-c2ccccc2Cl)c(=O)c2ccccc12)c1cccnc1	33	5	13	0	nt
CC(C)CC1NC(=O)c2cc3ccccc3cc2-n2c1nc1ccc(Cl)cc1c2=O (stereo not drawn)	-10	16*	5	0	1
O=C(O)c1ccc(C=Nn2c(-c3ccc(F)cc3)n[nH]c2=S)cc1	nt	-6	nt	nt	nt
Cc1c(/C(O)=C2\C(=O)C(=O)N(CCN(C)C)C2c2cccs2)cnn1-c1ccccc1 (stereo not drawn)	0	19*	2	0	27*
CCCCCc1ccc(OCCCC[n+]2cccc(C)c2)c(CCCCC)c1	0	21*	-7	0	28*
CCc1ccccc1NC(=O)C1C(c2ccccc2)C1(Cl)Cl (stereo not drawn)	1	0	1	0	nt
Cc1ccc2c(c1)NC(=O)CC(c1ccccc1)=N2	-2	-5	-1	0	nt
O=C(CSc1ncnc2c1oc1ccccc12)Nc1ccccc1F	0	606*	3	0	616*	RORg DNA counter=>40
COc1ccc2[nH]c3c(c2c1)CCN[C@]31C(=O)N(Cc2ccccc2)c2ccccc21	nt	-4	nt	nt	nt
CCC(=O)c1ccc(OCc2ccc(C(=O)c3ccccc3)cc2)cc1	-2	70*	1	2	149*	RORg DNA counter=>40
Cc1ccc2nc(Cl)c3nnnn3c2c1	3	nt	4	0	nt
O=S(=O)(c1ccccc1)c1nc(-c2ccccc2)oc1N1CCCC1	5	16*	-8	0	-7
N[C@H](C(=O)Nc1ccc(Cl)cc1C(=O)c1ccc[nH]1)c1ccccc1	nt	-3	nt	nt	nt
CCOC(=O)N1C(=O)C[C@](Sc2ccc(OC)cc2)(C(=O)N2CCOCC2)[C@H]1c1ccc(OC)cc1	nt	-1	nt	nt	nt
Cc1ccccc1N1CCN(CCc2nnc3n2CCCC3)CC1	nt	-2	nt	nt	nt
CCOC(=O)c1c(-c2ccc(C)s2)csc1NC(=O)c1cccs1	-1	50*	-6	0	25*
Cc1ccc(CNc2nc3ccccc3n3nnnc23)cc1	-9	115*	-5	0	71*	RORg DNA counter=>40
CCOc1ccc(CCNC(=O)CS(=O)(=O)Cc2nc(-c3ccc(OC)cc3)oc2C)cc1	-4	3	-1	0	nt
COC(=O)c1ccc(N/C=C\C(=O)c2ccc3c(c2)OCO3)cc1	-4	118*	-6	0	44*	RORg DNA counter=>40
COc1cc2[nH]c(C(=O)N3CCc4ccccc4C3)cc2c(OC)c1OC	2	-4	1	0	nt
CCc1nnc(NC(=O)CSc2nnc(-c3ccccc3NC(=O)c3ccccc3)o2)s1	0	28*	0	0	7
Cc1cc(C)c2nc(SCC(=O)N3CC(=O)Nc4ccccc43)c(C#N)cc2c1	7	98*	4	0	64*	RORg DNA counter=>40
Cc1cnc(NC(=O)c2cc3c(C)nn(-c4ccccc4)c3s2)s1	3	40*	-6	0	35*	RORg DNA counter=>40
Cc1cc(CN2CCOCC2)c(O)c(C2(C)CCCCC2)c1	1	18*	2	0	24*
COc1ccc(OC)c(-c2cc(C(=O)Nc3cc(C)n(Cc4ccc(Cl)cc4)n3)no2)c1	0	16*	4	0	5
C=C(C)C#CCNCc1ccccc1	nt	-4	nt	nt	nt
CCCOc1ccc(F)cc1-c1cc(C(=O)Nc2ccccc2)[nH]n1	3	21*	-2	0	-7
